Measured values: ChEMBL document CHEMBL1136933 (J Med Chem, 2009)
Active and inactive are the calls of the source. The calls are words filed in the database; no cut-off is given here.

What was measured:
[1] = biological target: T1, Muscarinic acetylcholine receptor M5 (Homo sapiens) (UniProt P08912); assay: Intrinsic activity at human muscarinic M5 receptor expressed in CHO cells coexpressing Gq protein up to 30 uM by calcium mobilization assay in absence of acetylcholine; type: functional, cell-based
T1 sequence (whole entry): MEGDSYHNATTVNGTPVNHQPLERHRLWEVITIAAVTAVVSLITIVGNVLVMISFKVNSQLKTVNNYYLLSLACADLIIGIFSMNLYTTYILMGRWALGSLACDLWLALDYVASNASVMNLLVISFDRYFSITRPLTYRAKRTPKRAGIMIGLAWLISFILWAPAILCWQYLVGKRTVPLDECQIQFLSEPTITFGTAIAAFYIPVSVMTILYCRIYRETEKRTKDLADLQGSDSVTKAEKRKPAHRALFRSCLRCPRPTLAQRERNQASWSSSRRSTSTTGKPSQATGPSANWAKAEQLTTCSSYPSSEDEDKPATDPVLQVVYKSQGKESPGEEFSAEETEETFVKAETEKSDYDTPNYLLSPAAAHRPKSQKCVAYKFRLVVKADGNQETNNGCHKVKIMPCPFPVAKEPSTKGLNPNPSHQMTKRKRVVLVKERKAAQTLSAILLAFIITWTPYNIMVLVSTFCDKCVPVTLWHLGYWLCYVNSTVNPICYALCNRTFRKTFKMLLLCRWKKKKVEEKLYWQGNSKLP

[2] = Tmax in Sprague-Dawley rat brain at 10 mg/kg, ip; type: ADME, organism-based; parameters: dose 10 mg/kg, route intraperitoneal
In short: (§1)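 Male Sprague-Dawley rats (225-250 g) dosed ip at 10 mg/kg as a 5 mg/ml micro-suspension in 10% Tween 80 in sterile water. Plasma and brain sampled at 0.5, 1, 3 and 6 h, three animals per time point. Quantified by protein precipitation and LC-MS/MS against an internal standard. Brain values corrected for residual blood. PK parameters derived by noncompartmental analysis.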

[3] = Apparent oral volume of distribution in Sprague-Dawley rat plasma at 10 mg/kg, ip; type: ADME, organism-based; parameters: dose 10 mg/kg; details: read-out: Vc/F; in short: as §1
Plasma = assay: Elimination half life in Sprague-Dawley rat plasma at 10 mg/kg, ip; type: ADME, organism-based; parameters: dose 10 mg/kg, route intraperitoneal; details: in vivo; in short: as §1
[4] = Selectivity ratio of EC50 for rat muscarinic M2 receptor to EC50 for human muscarinic M5 receptor
[5] = Apparent oral clearance in Sprague-Dawley rat plasma at 10 mg/kg, ip; type: ADME, organism-based; parameters: dose 10 mg/kg; in short: as §1
[6] = biological target: T1, Muscarinic acetylcholine receptor M5 (Homo sapiens); assay: Activation of human muscarinic M5 receptor expressed in CHO cells coexpressing Gq protein assessed as potentiation of acetylcholine-induced intracellular Ca2+ mobilization at 30 uM relative to acetylcholine; type: functional, cell-based
[7] = biological target: T1, Muscarinic acetylcholine receptor M5 (Homo sapiens); assay: Displacement of [3H]NMS from human muscarinic M5 receptor expressed in CHO cells coexpressing Gq protein up to 30 uM by scintillation counting; type: cell-based
[8] = AUC (0 to 6 hrs) in Sprague-Dawley rat brain at 10 mg/kg, ip; type: ADME, organism-based; parameters: time < 6 hr, dose 10 mg/kg, route intraperitoneal; in short: as §1
[9] = biological target: T2, Muscarinic acetylcholine receptor M1 (Rattus norvegicus, UniProt P08482); assay: Activation of rat muscarinic M1 receptor expressed in CHO cells co-expressing Gq protein assessed as potentiation of acetylcholine-induced intracellular Ca2+ mobilization; type: functional, cell-based
T2 sequence (P08482 whole entry): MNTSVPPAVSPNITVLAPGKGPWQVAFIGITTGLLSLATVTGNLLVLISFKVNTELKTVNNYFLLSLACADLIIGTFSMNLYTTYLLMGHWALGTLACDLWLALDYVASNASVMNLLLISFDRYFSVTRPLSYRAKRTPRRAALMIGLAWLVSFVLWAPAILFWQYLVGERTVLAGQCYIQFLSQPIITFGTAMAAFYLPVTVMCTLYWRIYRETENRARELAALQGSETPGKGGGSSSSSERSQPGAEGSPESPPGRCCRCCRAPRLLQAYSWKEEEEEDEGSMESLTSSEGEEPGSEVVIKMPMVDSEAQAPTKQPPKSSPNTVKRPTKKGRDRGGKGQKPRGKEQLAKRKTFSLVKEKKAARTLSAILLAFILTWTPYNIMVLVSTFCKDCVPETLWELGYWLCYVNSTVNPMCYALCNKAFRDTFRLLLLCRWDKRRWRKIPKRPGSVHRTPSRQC

[10] = Selectivity ratio of EC50 for rat muscarinic M1 receptor to EC50 for human muscarinic M5 receptor
Homo sapiens = species: Homo sapiens; assay: Selectivity ratio of EC50 for human muscarinic M3 receptor to EC50 for human muscarinic M5 receptor
[11] = biological target: T3, Muscarinic acetylcholine receptor M4 (Rattus norvegicus) (UniProt P08485); assay: Activation of rat muscarinic M4 receptor expressed in CHO cells coexpressing chimeric Gqi5 protein assessed as potentiation of acetylcholine-induced intracellular Ca2+ mobilization up to 30 uM; type: functional, cell-based
T3 sequence (whole entry): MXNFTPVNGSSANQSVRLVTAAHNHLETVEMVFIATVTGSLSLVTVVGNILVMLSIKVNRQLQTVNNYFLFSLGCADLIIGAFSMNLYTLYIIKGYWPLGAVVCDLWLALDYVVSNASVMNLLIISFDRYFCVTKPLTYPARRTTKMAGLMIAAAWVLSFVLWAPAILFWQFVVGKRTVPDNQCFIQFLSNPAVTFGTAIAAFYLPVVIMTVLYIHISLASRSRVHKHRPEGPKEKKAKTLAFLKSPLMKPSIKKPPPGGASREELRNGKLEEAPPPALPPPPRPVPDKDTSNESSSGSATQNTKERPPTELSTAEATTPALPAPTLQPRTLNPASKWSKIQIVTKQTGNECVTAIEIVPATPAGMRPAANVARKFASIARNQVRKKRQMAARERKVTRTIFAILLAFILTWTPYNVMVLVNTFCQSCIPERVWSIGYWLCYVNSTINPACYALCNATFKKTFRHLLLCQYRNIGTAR

[12] = biological target: T4, Muscarinic acetylcholine receptor M5 (Homo sapiens, UniProt P08912); assay: Activation of human muscarinic M5 receptor expressed in CHO cells coexpressing Gq protein assessed as potentiation of acetylcholine-induced intracellular Ca2+ mobilization; type: functional, cell-based
T4 sequence (P08912 whole entry): T1 sequence (whole entry)

[13] = Cmax in Sprague-Dawley rat plasma at 10 mg/kg, ip within 1 hr; type: ADME, organism-based; parameters: dose 10 mg/kg, route intraperitoneal; in short: as §1
[14] = biological target: Muscarinic acetylcholine receptor M3 (Homo sapiens, UniProt P20309); assay: Activation of human muscarinic M3 receptor expressed in CHO cells coexpressing Gq protein assessed as potentiation of acetylcholine-induced intracellular Ca2+ mobilization; type: functional, cell-based
In short: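 Calcium flux assay. Stable CHO lines were seeded at 5 × 10^4 cells/well (M1, M3, M5) or 6 × 10^4 cells/well (Gqi5 M2, M4) and grown overnight at 37 °C, 5% CO2. Cells were loaded 1 h at 37 °C with 2 µM Fluo-4 AM. […] At least three independent determinations, each in duplicate or more.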

Sequence of Muscarinic acetylcholine receptor M3 (P20309 whole entry): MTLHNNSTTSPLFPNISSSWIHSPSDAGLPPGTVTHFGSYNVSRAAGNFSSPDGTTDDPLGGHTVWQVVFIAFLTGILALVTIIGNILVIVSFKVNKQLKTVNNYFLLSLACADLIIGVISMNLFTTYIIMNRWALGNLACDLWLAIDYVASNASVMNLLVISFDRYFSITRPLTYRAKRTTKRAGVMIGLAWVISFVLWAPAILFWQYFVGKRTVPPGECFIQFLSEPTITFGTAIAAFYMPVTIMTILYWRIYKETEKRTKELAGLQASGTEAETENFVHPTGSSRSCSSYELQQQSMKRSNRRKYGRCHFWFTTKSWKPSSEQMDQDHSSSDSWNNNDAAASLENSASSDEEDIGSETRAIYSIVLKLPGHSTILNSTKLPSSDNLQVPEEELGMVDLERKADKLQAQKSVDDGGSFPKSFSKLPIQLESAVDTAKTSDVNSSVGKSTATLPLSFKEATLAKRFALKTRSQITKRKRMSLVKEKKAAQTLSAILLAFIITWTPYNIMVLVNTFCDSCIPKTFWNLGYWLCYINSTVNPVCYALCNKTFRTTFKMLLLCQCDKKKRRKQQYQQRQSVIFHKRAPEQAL

COc1ccc(CN2C(=O)C(=O)c3cc(OC(F)(F)F)ccc32)cc1
Activity [1]: inactive | Tmax [2]: 30 min | Vd/F [3]: 59.6 L/kg | beta t1/2 (Plasma): 282 min | Ratio EC50 [4]: > 30 | CL/F [5]: 145 mL/min | %max [6]: 60.7% | Activity [7]: inactive | AUC(0-t) at 6 h [8]: 159 ng·h/mL | EC50 [9]: > 30 µM | Ratio EC50 [10]: > 30 | Ratio EC50 (Homo sapiens): > 30 | Activity [11]: inactive | EC50 [12]: 1.16 µM | Cmax [13]: 162 ng/mL | EC50 [14]: > 30 µM
